Assay results as given in ChEMBL document CHEMBL5154669, “G-Quadruplex DNA as a Target in Pathogenic Bacteria: Efficacy of an Extended Naphthalene Diimide Ligand and Its Mode of Action” (J Med Chem, 2022).

Columns and labels:
[1] = system: Escherichia coli; assay: Antibacterial activity against Escherichia coli LMG 8223 assessed as inhibition of bacterial growth incubated for 20 hrs by CLSI based broth microdilution method; assay type: functional
Summary of the method: (§1)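 Broth microdilution in cation-adjusted Mueller-Hinton broth following CLSI guidelines. DMSO stocks were at 10 mM; compounds were twofold serially diluted over 128 to 2 μM. The inoculum was at 5 × 10⁵, prepared from colonies grown 20 h at 37 °C and adjusted to 0.5 McFarland. Plates ran 20 h at 37 °C with OD600 read-out. MIC was the lowest concentration inhibiting visible growth, in triplicate.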

[2] = system: Klebsiella pneumoniae; assay: Antibacterial activity against Klebsiella pneumoniae LMG 20218 assessed as inhibition of bacterial growth incubated for 20 hrs by CLSI based broth microdilution method; assay type: functional; summary of the method: as §1
[3] = system: Pseudomonas aeruginosa; assay: Antibacterial activity against Pseudomonas aeruginosa LMG 6395 assessed as inhibition of bacterial growth incubated for 20 hrs by CLSI based broth microdilution method; assay type: functional; summary of the method: as §1
[4] = system: Bacillus cereus; assay: Antibacterial activity against Bacillus cereus ATCC 10987 assessed as inhibition of bacterial growth incubated for 20 hrs by CLSI based broth microdilution method; assay type: functional; summary of the method: as §1
[5] = system: Bacillus cereus; assay: Antibacterial activity against Bacillus cereus ATCC 14579 assessed as inhibition of bacterial growth incubated for 20 hrs by CLSI based broth microdilution method; assay type: functional; summary of the method: as §1
[6] = system: Enterococcus faecalis; assay: Antibacterial activity against Enterococcus faecalis LMG 08222 assessed as inhibition of bacterial growth incubated for 20 hrs by CLSI based broth microdilution method; assay type: functional; summary of the method: as §1
[7] = system: Enterococcus faecalis; assay: Antibacterial activity against Enterococcus faecalis V583 assessed as inhibition of bacterial growth incubated for 20 hrs by CLSI based broth microdilution method; assay type: functional; summary of the method: as §1
[8] = system: Enterococcus faecium; assay: Antibacterial activity against Enterococcus faecium LMG 16003 assessed as inhibition of bacterial growth incubated for 20 hrs by CLSI based broth microdilution method; assay type: functional; summary of the method: as §1
[9] = system: Klebsiella aerogenes; assay: Bacteriostatic activity against Enterobacter aerogenes LMG 02094 assessed as inhibition of bacterial growth; assay type: functional
Summary of the method: (§2)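 A standard MIC plate (128–2 μM, cMHB, 20 h, 37 °C) was read at OD600. Each well then seeded at 10% a fresh compound-free cMHB plate, grown another 20 h at 37 °C and read at OD600. No growth at the same concentration in both plates counted as bactericidal. Growth above the MIC counted as bacteriostatic. Done in triplicate.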

[10] = system: Escherichia coli; assay: Bactericidal against Escherichia coli LMG 8223 assessed as inhibition of bacterial growth; assay type: functional; summary of the method: as §2
[11] = system: Klebsiella pneumoniae; assay: Bactericidal activity against Klebsiella pneumoniae LMG 20218 assessed as inhibition of bacterial growth; assay type: functional; summary of the method: as §2
[12] = system: Pseudomonas aeruginosa; assay: Bactericidal activity against Pseudomonas aeruginosa LMG 6395 assessed as inhibition of bacterial growth; assay type: functional; summary of the method: as §2
[13] = system: Bacillus cereus; assay: Bacteriostatic activity against Bacillus cereus ATCC 10987 assessed as inhibition of bacterial growth; assay type: functional; summary of the method: as §2
[14] = system: Enterococcus faecium; assay: Bacteriostatic activity against Enterococcus faecium LMG 16003 assessed as inhibition of bacterial growth; assay type: functional; summary of the method: as §2
[15] = system: DNA; assay: Stabilization of Staphylococcus aureus in G-quadruplex DNA GGA AGG AGG GGT GAC AGG G assessed as change in melting temperature at 10 uM incubated for 16 hrs by […]; assay type: nucleic-acid assay
Summary of the method: (§3)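 Readout was CD melting, not FRET: 2.5 μM oligonucleotide in 10 mM lithium cacodylate pH 7.4 with KCl set per sequence (initial Tm 60-70 °C). Annealed 95 °C 5 min, cooled to room temperature over 4 h, then ligand 10 μM (4 equiv) equilibrated 16 h at 20 °C. Ellipticity at 260 nm tracked every 0.1 °C, 20-95 °C at 5 °C/min; Tm by van't Hoff two-state fit.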

[16] = system: DNA; assay: Stabilization of Escherichia coli in G-quadruplex DNA GGT GGG GAG GGG TAA GGG G assessed as melting temperature at 10 uM incubated for 16 hrs by […]; assay type: nucleic-acid assay; summary of the method: as §3
[17] = system: Escherichia coli; assay: Antibacterial activity against Escherichia coli LMG 8223 infected in Galleria mellonella assessed as survival at 5 to 10 mg/kg after 5 days; assay type: functional; settings: dose 5-10 mg/kg, time 5 day
Summary of the method: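 Larvae, 20 per group, were infected with 10 µL of saline-washed bacteria into the left proleg: E. coli at 10⁶ CFU/worm and S. aureus at 10⁵ CFU/worm. After 1 h at 37 °C, the compound (5 or 10 mg/kg) was injected into the last right proleg. Controls were meropenem 5 mg/kg (E. coli), rifampicin 10 mg/kg (S. aureus) and NaCl 0.9%. Mortality was followed over 5 d at 37 °C.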

[18] = Toxicity against Galleria mellonella assessed as survival at 5 to 128 mg/kg measured after 5 days; assay type: organism-based; settings: in vivo, dose 5-128 mg/kg, time 5 day, read-out: Activity
Summary of the method: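 For uninfected larvae, 20 per treatment, 10 µL was injected into the hemocoel through the last left proleg to give 8, 16, 32, 64 or 128 mg/kg. NaCl 0.9% served as the negative control. Larvae were held at 37 °C for 5 d, with mortality recorded daily.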

[19] = system: Escherichia coli; assay: Antibacterial activity against Escherichia coli LMG 8223; assay type: functional, organism-based; settings: DDE = dose-dependent effect
Summary of the method: (§4)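 Cultures were inoculated at 2% and grown at 37 °C, with OD600 read every 5 min for 8 h. NDI-10 was added at exponential-phase onset (~3 h). Concentrations were 32, 16, 8 and 4 μM for E. coli, and 16, 8, 4 and […] μM for the Gram-positive strains.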

[20] = system: Bacillus cereus; assay: Antibacterial activity against Bacillus cereus ATCC 10987; assay type: functional, organism-based; settings: DDE = dose-dependent effect; summary of the method: as §4
[21] = system: Enterococcus faecium; assay: Antibacterial activity against Enterococcus faecium LMG 16003; assay type: functional, organism-based; settings: DDE = dose-dependent effect; summary of the method: as §4
[22] = system: Staphylococcus aureus; assay: Antibacterial activity against Staphylococcus aureus LMG 8224; assay type: functional, organism-based; settings: DDE = dose-dependent effect; summary of the method: as §4
[23] = system: Escherichia coli; assay: Antimicrobial activity against Escherichia coli LMG 8223 assessed as inhibition of bacterial growth in presence of D11 incubated for 20 hrs; settings: LMG 8223, 20 h
[24] = system: Enterococcus faecalis; assay: Antimicrobial activity against Enterococcus faecalis V583 assessed as inhibition of bacterial growth in presence of D11 incubated for 20 hrs; settings: V583, 20 h
[25] = system: Salmonella enterica; assay: Antimicrobial activity against Salmonella enterica LMG 07233 assessed as inhibition of bacterial growth in presence of D11 incubated for 20 hrs; settings: LMG 07233, 20 h
[26] = system: Enterobacter cloacae; assay: Antimicrobial activity against Enterobacter cloacae LMG 02783 assessed as inhibition of bacterial growth in presence of D11 incubated for 20 hrs; settings: LMG 02783, 20 h
[27] = system: Enterococcus faecium; assay: Antimicrobial activity against Enterococcus faecium LMG 16003 assessed as inhibition of bacterial growth in presence of D11 incubated for 20 hrs; settings: LMG 16003, 20 h
[28] = system: Klebsiella aerogenes; assay: Antimicrobial activity against Enterobacter aerogenes LMG 02094 assessed as inhibition of bacterial growth in presence of D11 incubated for 20 hrs; settings: LMG 02094, 20 h
[29] = system: Enterococcus faecium; assay: Antibacterial activity against Enterococcus faecium LMG 11423 assessed as inhibition of bacterial growth incubated for 20 hrs by CLSI based broth microdilution method; settings: LMG 11423, 20 h

With CN(C)CCCn1c(=O)c2ccc3c(=O)n(CCCN(C)C)c(=O)c4c5[nH]c6ccccc6[nH]c5c(c1=O)c2c34.O=C(O)C(F)(F)F.O=C(O)C(F)(F)F as the compound, how does the MIC [1] read?
The MIC was 16 µM.

What about the MIC [2] of the same compound?
Its MIC is greater than 128 µM.

What about the MIC [3] of the same compound?
Its MIC is 128 µM.

And the MIC [4]?
The MIC was 8 µM.

And the MIC [5]?
Its MIC is 8 µM.

And the MIC [6]?
Its MIC is 8 µM.

And the MIC [7]?
The MIC was 4 µM.

And the MIC [8]?
Its MIC is 4 µM.

And the MIC [9]?
Its MIC is greater than 128 µM.

And the MIC [10]?
Its MIC is 16 µM.

What about the MIC [11] of the same compound?
Its MIC is greater than 128 µM.

What about the MIC [12] of the same compound?
The MIC was 128 µM.

What about the MIC [13] of the same compound?
The MIC was 64 µM.

What about the MIC [14] of the same compound?
Its MIC is 32 µM.

And the ΔTm [15]?
Its ΔTm is greater than 30.8 °C.

What about the Tm [16] of the same compound?
Its Tm is 91 °C.

What about the Activity [17] of the same compound?
Its Activity is 90%.

What about the survival at 120 h [18] of the same compound?
Its survival at 120 h is 65%.

What about the Activity [19] of the same compound?
Its Activity is “Dde”.

And the Activity [20]?
The Activity was “Dde”.

What about the Activity [21] of the same compound?
The Activity was “Dde”.

And the Activity [22]?
The Activity was “Dde”.

What about the MIC [23] of the same compound?
Its MIC is less than 0.5 µM.

And the MIC [24]?
The MIC was 4 µM.

And the MIC [25]?
The MIC was less than 0.5 µM.

What about the MIC [26] of the same compound?
Its MIC is 8 µM.

What about the MIC [27] of the same compound?
The MIC was 4 µM.

And the MIC [28]?
The MIC was 8 µM.

And the MIC [29]?
Its MIC is 4 µM.
